Measurements gathered from unrelated publications.
Compare with care: the assays were run in different laboratories.
Target: RAC-alpha serine/threonine-protein kinase (AKT1, Homo sapiens, UniProt P31749)

Structure (SMILES)	effect on	mode	technique	tested at	measurement	result
COc1ncccc1-c1cnn2ccc(N3CCN(C(=O)OC(C)C)CC3)nc12	binding		competition with immobilised ligand	1 µM	remaining binding	100%
Nc1ncc(-c2nc(N3CCOCC3)nc(N3CCOCC3)n2)c(C(F)F)n1	binding		competition with immobilised ligand	10 µM	remaining binding	94%
Cn1cc(-c2cc(F)cc(N3CCn4c(cc5c4CCCC5)C3=O)c2CO)cc(Nc2ccc(N3CCN(C4COC4)CC3)cn2)c1=O	enzyme activity	inhibitor		0.1 µM	inhibition	5%
Cn1cncc1[C@](O)(COc1ccc(C#N)cc1-c1ccc(OC(F)(F)F)cc1)c1ccc(C#N)cc1	cell-free assay		competition with immobilised ligand	1 µM	remaining binding	84%
CC(C)(C)c1cc(C=C(C#N)C#N)cc(Br)c1O	enzyme activity	inhibitor		0.5 µM	remaining activity	108%
O=C(NCc1ncc(C(F)(F)F)cc1Cl)c1ccc2c(c1)C1(CCS(=O)(=O)CC1)[C@H](C1CC1)N2S(=O)(=O)c1ccc(F)cc1	cell-free assay		competition with immobilised ligand	1 µM	remaining binding	96%
COc1cc(Nc2ncc(F)c(Nc3ccc4c(n3)NC(=O)C(C)(C)O4)n2)cc(OC)c1OC	binding		competition with immobilised ligand	10 µM	inhibition	0%
Cn1cc(-c2cccc(N3CCc4c(sc5c4CC(C)(C)C5)C3=O)c2CO)cc(Nc2ccncn2)c1=O	enzyme activity	inhibitor		1 µM	inhibition	4%
C#Cc1n[nH]c2c(-c3cn([C@@H](C)c4ccccc4)c(=O)[nH]c3=O)cc(F)cc12	enzyme activity	inhibitor		0.1 µM	inhibition	1.4%
Cc1nn(C)cc1-c1nc2c(N3CCN(Cc4ccc(Cl)cc4)CC3)c(Cl)cnc2[nH]1	binding		competition with immobilised ligand	1 µM	remaining binding	100%
O=c1[nH]c2ccccc2n1C1CCN(Cc2ccc(-c3[nH]c4cc5ncnc5cc4nc3-c3ccccc3)cc2)CC1	cell-free assay			0.5 µM	remaining signal	114%
C#Cc1n[nH]c2c(-c3cn(C(C)c4ccccn4)c(=O)[nH]c3=O)cc(F)cc12 (stereo not drawn)	enzyme activity	inhibitor		1 µM	inhibition	3.7%
